Measurements from PMC9123937 (International Journal of Nanomedicine, 2022).

Tests used:
MHCC-97H cells [1] = test: Cytotoxicity study; format: cell-based; details: Homo sapiens, MHCC97H, 96 h, read-out: 96-hour inhibition rate
Procedure, shortened: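 MHCC-97H cells seeded at 3×10^3 cells/well in 96-well plates and cultured 24 h. Test compound added at final 0, 6.25, 12.5, 25, 50 or 100 μg/mL for 24, 48, 72 or 96 h at 37°C, with 0.1% DMSO as negative control. MTT (5 mg/mL stock) added for 3.5 h at 37°C, formazan dissolved in DMSO, absorbance read at 490 nm.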

MHCC-97H cells [2] = test: Apoptosis assay; format: cell-based, human; details: 24 h
Procedure, shortened: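 MHCC-97H cells (high-glucose DMEM, 10% FBS, 37°C, 5% CO2) seeded at 2×10^5 cells/well in 6-well plates and cultured 24 h. Test compound added at 5, 10 or 20 μmol/L for a further 24 h, with 0.1% DMSO and medium controls. Harvested cells stained with Annexin V-FITC and PI for 15 min in the dark in binding buffer, then analysed by flow cytometry.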

COc1cc(/C=C/C(=O)CC(=O)/C=C/c2ccc(O)c(OC)c2)ccc1O [CU, curcumin]
inhibition at 100 µg/mL (MHCC-97H cells [1]): 68.2 ± 1.19% | apoptosis rate (MHCC-97H cells [2]; 5 μmol/L): 17.29 ± 0.66% | apoptosis rate (MHCC-97H cells [2]; 10 μmol/L): 25.74 ± 0.61% | apoptosis rate (MHCC-97H cells [2]; 20 μmol/L): 33.11 ± 1.00%
